Source: ChEMBL document CHEMBL1154198, “Chemical genetics of Plasmodium falciparum” (Nature, 2010)

Assays:
[1] = tested on: Plasmodium falciparum; assay: ST_JUDE: Plasmodium falciparum 3D7 EC50 (uM) as measured by SYBR green dye; format: functional, organism-based
[2] = tested on: Plasmodium falciparum; assay: ST_JUDE: Plasmodium falciparum K1 EC50 (uM) as measured by SYBR green dye; format: functional, organism-based
[3] = tested on: Plasmodium falciparum; assay: ST_JUDE: Cytotoxicity against Plasmodium falciparum 3D7; format: functional, organism-based
Procedure, shortened: (§1)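 Asexual P. falciparum grown in human erythrocytes, exposed to compounds for 72 h, and growth read as the DNA quantity in treated versus control cultures. Dose-response run at 12 concentrations from 10 μM to 5 nM.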

[4] = tested on: Plasmodium falciparum; assay: ST_JUDE: Cytotoxicity against Plasmodium falciparum K1; format: functional, organism-based; procedure, shortened: as §1
[5] = tested on: Plasmodium falciparum; assay: ST_JUDE: Cytotoxicity against Plasmodium falciparum V1/S; format: functional, organism-based
[6] = tested on: Toxoplasma gondii; assay: ST_JUDE: Growth inhibition of to Toxoplasma gondii, in human U-2OS cells, as measured by luciferase.; format: functional, organism-based; conditions: RH, U2OS
Procedure, shortened: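 T. gondii parasites engineered to express luciferase; drug sensitivity read by luminescence.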

[7] = tested on: Trypanosoma brucei; assay: ST_JUDE: Cytotoxicity using luciferase to measure ATP as an indicator of the viability of Trypanosoma brucei; format: functional, organism-based
[8] = tested on: Leishmania major; assay: ST_JUDE: Cytotoxicity using Alamar Blue to measure viability of Leishmania major; format: functional, organism-based
Procedure, shortened: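 L. major promastigotes; drug susceptibility read with Alamar Blue.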

[9] = ST_JUDE: Cytotoxicity using luciferase to measure ATP as an indicator of the viability of human foreskin fibroblast cells (BJ); format: toxicity, cell-based
[10] = ST_JUDE: Cytotoxicity using luciferase to measure ATP as an indicator of the viability of human epithelial hepatocellular carcinoma cells (HepG2); format: toxicity, cell-based
[11] = ST_JUDE: Cytotoxicity using luciferase to measure ATP as an indicator of the viability of human epithelial embryonic kidney cells (HEK293); format: toxicity, cell-based
[12] = ST_JUDE: Cytotoxicity using luciferase to measure ATP as an indicator of the viability of human Burkitt''s lymphoma lymphoblast cells (Raji); format: toxicity, cell-based
[13] = tested on: Plasmodium falciparum; assay: ST_JUDE: Cytotoxicity against Plasmodium falciparum Dd2; format: functional, organism-based
[14] = tested on: Plasmodium falciparum; assay: ST_JUDE: Cytotoxicity against Plasmodium falciparum W2; format: functional, organism-based
[15] = tested on: Plasmodium falciparum; assay: ST_JUDE: Cytotoxicity against Plasmodium falciparum SB-A6; format: functional, organism-based
[16] = tested on: Plasmodium falciparum; assay: ST_JUDE: Cytotoxicity against Plasmodium falciparum D10 transfected with yeast DHOD; format: functional, organism-based

Row | SMILES | EC50 [1] [nM] | EC50 [2] [nM] | EC50 [3] [nM] | EC50 [4] [nM] | EC50 [5] [nM] | EC50 [6] [nM] | EC50 [7] [nM] | EC50 [8] [nM] | EC50 [9] [nM] | EC50 [10] [nM] | EC50 [11] [nM] | EC50 [12] [nM] | EC50 [13] [nM] | EC50 [14] [nM] | EC50 [15] [nM] | EC50 [16] [nM]
1 | Oc1ccc(Br)cc1CN1CCN(Cc2cccc(F)c2)CC1 | 3510 | 1300 | 1560 | 656 | 723 | > 17400 | 25800 | > 13600 | > 31800 | > 31800 | > 31800 | > 31800 | 1500 | 1740 | 1740 | 1500
2 | COc1ccc(C2CC(=O)C3=C(C2)NC(=O)CC3c2ccc(Br)cc2)cc1OC (stereo not drawn) | 1140 | 650 | 1040 | 1110 | 1780 | > 26000 | 25600 | > 20300 | > 47500 | > 47500 | > 47500 | > 47500 | 750 | 7740 | 1490 | 1780
3 | CC[n+]1ccccc1C=Cc1ccc(N(C)C)cc1 | > 15000 | 704 | 1080 | 1140 | 1980 | > 24800 | 14300 | > 19400 | > 45300 | > 45300 | > 45300 | 3860 | 1820 | > 11600 | 1920 | 1470
4 | CCCn1c2c(c(=N)c3c1CCC3)CCCC2 | 2960 | 3020 | 2560 | 3000 | 7630 | > 22100 | > 38700 | 532 | > 40300 | > 40300 | > 40300 | > 40300 | 1970 | > 10400 | 3610 | > 10400
5 | CCCCN(CCCC)CC(O)COc1ccccc1C(=O)Nc1ccccc1 (stereo not drawn) | 59 | 42.4 | 108 | 39.3 | 54.5 | > 29200 | 21300 | > 22800 | > 53200 | > 53200 | > 53200 | > 53200 | 69.2 | 202 | 144 | 163
6 | CC(C)(C)c1ccc(S(=O)(=O)NC2=C/C(=N\c3ccc(O)cc3)C(=O)c3ccccc32)cc1 | 1080 | 579 | 600 | 326 | 687 | > 18000 | 669 | > 14000 | 4620 | 2180 | 7990 | 4070 | 1030 | 385 | 304 | 244
7 | Cc1ccc(C(O)(CNCc2ccccc2)c2ccc(Br)cc2)cc1 (stereo not drawn) | 2230 | 1110 | 2100 | 1170 | 1280 | > 26500 | 9550 | > 20700 | > 48300 | 20000 | > 48300 | 35500 | 1470 | 4370 | 3450 | 1730
8 | CCCO/C(O)=C1\C(C)=NC2=C(C(=O)CC(c3ccc(OC)cc3)C2)C1c1ccccc1Cl (stereo not drawn) | 713 | 466 | 373 | 160 | 173 | > 22900 | 5090 | > 17900 | > 41900 | > 41900 | > 41900 | > 41900 | 301 | 88.9 | 167 | 188
9 | CCCCCCn1c(=N)n(CC(O)COc2ccccc2C)c2ccccc21 (stereo not drawn) | 1260 | 715 | 2200 | 1430 | 2090 | 13900 | 3730 | > 23400 | 16800 | 6980 | 20300 | 12600 | 1110 | 1290 | 4670 | 6570
10 | CC(C)c1ccc(S(=O)(=O)NC2=C/C(=N\c3ccc(O)cc3)C(=O)c3ccccc32)cc1 | 346 | 125 | 547 | 425 | 836 | > 19000 | 750 | > 14900 | 3580 | 2220 | 5470 | 3020 | 946 | 823 | 290 | 288
11 | CCN1/C(=C/c2cccc[n+]2C)C=Cc2cc(C)ccc21 | 439 | 325 | 1500 | 1890 | > 8270 | > 17600 | 7210 | 107 | > 32200 | > 32200 | > 32200 | > 32200 | 1700 | > 8270 | 2050 | 1540
12 | Cc1ccc(C)c(N2CCN(Cc3cc(Cl)ccc3O)CC2)c1 | 724 | 261 | 496 | 195 | 328 | > 19700 | > 34400 | > 15400 | > 35900 | > 35900 | > 35900 | > 35900 | 323 | 1010 | 536 | 549
13 | CSC(=S)N/N=C(\c1ccccc1)c1ccccn1 | 232 | 364 | 563 | 862 | 404 | 1640 | 2210 | > 18400 | > 42900 | > 42900 | > 42900 | 33.4 | 0.8 | > 11000 | 331 | 398
